Measured values taken from ChEMBL document CHEMBL1811848 (Bioorg Med Chem Lett, 2011).

What was measured:
[1] = AUC (0 to infinity) in fasting Wistar rat at 30 mg/kg, po; format: ADME, organism-based; set-up: time infinity, dose 30 mg/kg, route oral; conditions: plasma
In short: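 Single oral dose of 30 mg/kg to fasted male Wistar rats. Pharmacokinetic parameters reported as mean ± SD, n = 3.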

[2] = test system: Rattus norvegicus; experiment: Toxicity in male Wistar rat assessed as urea level at 30 mg/kg, po measured after 28 days (reference value: 30.52 +/- 0.79 mg/dl); format: organism-based; set-up: dose 30 mg/kg, route oral; conditions: in vivo, 672 h
[3] = test system: Rattus norvegicus; experiment: Toxicity in female Wistar rat assessed as brain to body weight ratio at 30 mg/kg, po measured after 28 days (reference value: 0.970 +/- 0.023); format: organism-based; set-up: dose 30 mg/kg, route oral; conditions: in vivo, 672 h
[4] = test system: Rattus norvegicus; experiment: Toxicity in male Wistar rat assessed as change in body weight at 3 mg/kg, po measured after 28 days relative to control; format: organism-based; set-up: dose 3 mg/kg, route oral; conditions: in vivo, 672 h
[5] = species: Mus musculus; experiment: Hypolipidemic activity in Swiss albino mouse assessed as reduction in triglyceride level; format: functional
[6] = test system: Mus musculus; experiment: Hypolipidemic activity in db/db mouse assessed as reduction in triglyceride level at 0.3 mg/kg, po; format: functional; set-up: scale not given: the % may be the effect or the level left
[7] = test system: Rattus norvegicus; experiment: Toxicity in male Wistar rat assessed as urea level at 3 mg/kg, po measured after 28 days (reference value: 30.52 +/- 0.79 mg/dl); format: organism-based; set-up: dose 3 mg/kg, route oral; conditions: in vivo, 672 h
[8] = test system: Rattus norvegicus; experiment: Toxicity in female Wistar rat assessed as glucose level at 30 mg/kg, po measured after 28 days (reference value: 69.94 +/- 2.30 mg/dl); format: organism-based; set-up: dose 30 mg/kg, route oral; conditions: in vivo, 672 h
[9] = test system: Rattus norvegicus; experiment: Toxicity in female Wistar rat assessed as ALP level at 30 mg/kg, po measured after 28 days (reference value: 172.38 +/- 7.18 U/L); conditions: in vivo, 672 h
[10] = test system: Mus musculus; experiment: Hypolipidemic activity in Swiss albino mouse assessed as reduction in triglyceride level at 0.1 mg/kg, po; format: functional; set-up: scale not given: the % may be the effect or the level left
[11] = test system: Rattus norvegicus; experiment: Toxicity in male Wistar rat assessed as glucose level at 30 mg/kg, po measured after 28 days (reference value: 70 +/- 3.49 mg/dl); format: organism-based; set-up: dose 30 mg/kg, route oral; conditions: in vivo, 672 h
[12] = test system: Rattus norvegicus; experiment: Toxicity in male Wistar rat assessed as adrenal to body weight ratio at 3 mg/kg, po measured after 28 days (reference value: 0.018 +/- 0.001); format: organism-based; set-up: dose 3 mg/kg, route oral; conditions: in vivo, 672 h
[13] = test system: Rattus norvegicus; experiment: Toxicity in male Wistar rat assessed as […] level at 3 mg/kg, po measured after 28 days (reference value: 243.88 +/- 20.34 U/L); format: organism-based; set-up: dose 3 mg/kg, route oral; conditions: in vivo, 672 h
[14] = test system: Rattus norvegicus; experiment: Toxicity in female Wistar rat assessed as hemoglobin level at 30 mg/kg, po measured after 28 days (reference value: 11.90 +/- 0.19 g/dl); format: organism-based; set-up: dose 30 mg/kg, route oral; conditions: in vivo, 672 h
[15] = test system: Rattus norvegicus; experiment: Toxicity in female Wistar rat assessed as SGPT level at 30 mg/kg, po measured after 28 days (reference value: 30.44 +/- 1.59 U/L); format: organism-based; set-up: dose 30 mg/kg, route oral; conditions: in vivo, 672 h
[16] = test system: Rattus norvegicus; experiment: Toxicity in female Wistar rat assessed as SGOT level at 3 mg/kg, po measured after 28 days (reference value: 155.70 +/- 6.56 U/L); format: organism-based; set-up: dose 3 mg/kg, route oral; conditions: in vivo, 672 h
[17] = test system: Rattus norvegicus; experiment: Toxicity in male Wistar rat assessed as brain to body weight ratio at 30 mg/kg, po measured after 28 days (reference value: 0.658 +/- 0.015); format: organism-based; set-up: dose 30 mg/kg, route oral; conditions: in vivo, 672 h
[18] = test system: Rattus norvegicus; experiment: Toxicity in female Wistar rat assessed as brain to body weight ratio at 3 mg/kg, po measured after 28 days (reference value: 0.970 +/- 0.023); format: organism-based; set-up: dose 3 mg/kg, route oral; conditions: in vivo, 672 h
[19] = test system: Rattus norvegicus; experiment: Toxicity in male Wistar rat assessed as testes to body weight ratio at 30 mg/kg, po measured after 28 days (reference value: 1.075 +/- 0.106); format: organism-based, Testis; set-up: dose 30 mg/kg, route oral; conditions: in vivo, 672 h

CCO[C@@H](Cc1ccc(OCCc2nc(-c3ccc(C)s3)oc2C)cc1)C(=O)O
AUC(0-inf) [1]: 456 µg·h/mL
Activity [2]: 34.58 mg/dL
Ratio [3]: 0.939
Activity [4]: 33.99%
ED50 [5]: 0.01 mg/kg
Activity [6]: 51.8%
Activity [7]: 31.24 mg/dL
Activity [8]: 91.79 mg/dL
Activity [9]: 248.38 U/L
Activity [10]: 71.8%
Activity [11]: 83.28 mg/dL
Ratio [12]: 0.015
Activity [13]: 470.5 U/L
Activity [14]: 11.83 g/dL
Activity [15]: 35.21 U/L
Activity [16]: 157.09 U/L
Ratio [17]: 0.757
Ratio [18]: 0.947
Ratio [19]: 1.356
